Assays:
Format in all cases: functional, cell-based
[1] = tested on: HepG2; test: Antiproliferative activity against human HepG2 cells incubated for 48 hrs by MTT assay; settings: HepG2, 48 h
Outline: (§1)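 Human tumour cells exposed to compounds for 48 h at 37 °C; viability read by MTT. Growth inhibition (%) measured in triplicate at 5, 10, 20, 40, 80 and 160 μM; data as mean ± standard deviation. IC50 calculated from percentage inhibition of cell growth.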

[2] = Antiproliferative activity against human CaSki cells incubated for 48 hrs by MTT assay; settings: Ca-Ski; outline: as §1
[3] = tested on: HeLa; test: Antiproliferative activity against human HeLa cells incubated for 48 hrs by MTT assay; outline: as §1

SMILES | IC50 [1] [µM] | IC50 [3] [µM] | IC50 [2] [µM]
C[C@@H]1CC[C@@]2(OC1)O[C@H]1C[C@H]3[C@@H]4C=CC5=CC(=O)C(OCc6cn(CC#N)nn6)=C[C@]5(C)[C@H]4CC[C@]3(C)[C@H]1[C@@H]2C | > 100 | > 100 | > 100
CCCCOC1=C[C@@]2(C)C(=CC1=O)C=C[C@H]1[C@@H]3C[C@@H]4O[C@]5(CC[C@@H](C)CO5)[C@@H](C)[C@@H]4[C@@]3(C)CC[C@@H]12 | 85 | 71.6 | 39.5
COC1=C[C@@]2(C)C(=CC1=O)C=C[C@H]1[C@@H]3C[C@@H]4O[C@]5(CC[C@@H](C)CO5)[C@@H](C)[C@@H]4[C@@]3(C)CC[C@@H]12 | 77.1 | > 100 | 28.5
COc1ccc(C(=O)Cn2cc(COC3=C[C@@]4(C)C(=CC3=O)C=C[C@H]3[C@@H]5C[C@@H]6O[C@]7(CC[C@@H](C)CO7)[C@@H](C)[C@@H]6[C@@]5(C)CC[C@@H]34)nn2)cc1 | > 100 | > 100 | > 100
C[C@@H]1CC[C@@]2(OC1)O[C@H]1C[C@H]3[C@@H]4C=CC5=CC(=O)C(OCc6cn(Cc7ccc(CN=[N+]=[N-])cc7)nn6)=C[C@]5(C)[C@H]4CC[C@]3(C)[C@H]1[C@@H]2C | > 100 | > 100 | > 100
CCOC1=C[C@@]2(C)C(=CC1=O)C=C[C@H]1[C@@H]3C[C@@H]4O[C@]5(CC[C@@H](C)CO5)[C@@H](C)[C@@H]4[C@@]3(C)CC[C@@H]12 | > 100 | > 100 | > 100
C#CCOC1=C[C@@]2(C)C(=CC1=O)C=C[C@H]1[C@@H]3C[C@@H]4O[C@]5(CC[C@@H](C)CO5)[C@@H](C)[C@@H]4[C@@]3(C)CC[C@@H]12 | 90.7 | 57.4 | 23.2
C[C@@H]1CC[C@@]2(OC1)O[C@H]1C[C@H]3[C@@H]4C=CC5=CC(=O)C(OCc6cn(-c7ccccc7)nn6)=C[C@]5(C)[C@H]4CC[C@]3(C)[C@H]1[C@@H]2C | > 100 | > 100 | > 100
C[C@@H]1CC[C@@]2(OC1)O[C@H]1C[C@H]3[C@@H]4C=CC5=CC(=O)C(OCc6cn(Cc7ccc(Cn8cc(COC9=C[C@@]%10(C)C(=CC9=O)C=C[C@H]9[C@@H]%11C[C@@H]%12O[C@]%13(CC[C@@H](C)CO%13)[C@@H](C)[C@@H]%12[C@@]%11(C)CC[C@@H]9%10)nn8)cc7)nn6)=C[C@]5(C)[C@H]4CC[C@]3(C)[C@H]1[C@@H]2C | > 100 | > 100 | > 100
C[C@@H]1CC[C@@]2(OC1)O[C@H]1C[C@H]3[C@@H]4C=CC5=CC(=O)C(OCc6cn(CC(=O)c7cccc(Br)c7)nn6)=C[C@]5(C)[C@H]4CC[C@]3(C)[C@H]1[C@@H]2C | 88.1 | > 100 | > 100

Further lines, with some results ahead:

IC50 [1] [µM] | IC50 [3] [µM] | SMILES | IC50 [2] [µM]
61.6 | 80.3 | CCCOC1=C[C@@]2(C)C(=CC1=O)C=C[C@H]1[C@@H]3C[C@@H]4O[C@]5(CC[C@@H](C)CO5)[C@@H](C)[C@@H]4[C@@]3(C)CC[C@@H]12 | 32.1
52.8 | > 100 | C[C@@H]1CC[C@@]2(OC1)O[C@H]1C[C@H]3[C@@H]4C=CC5=CC(=O)C(OCc6cn(CC(=O)c7ccc(O)cc7)nn6)=C[C@]5(C)[C@H]4CC[C@]3(C)[C@H]1[C@@H]2C | 98.7
40.2 | 48.1 | CC(=O)Cn1cc(COC2=C[C@@]3(C)C(=CC2=O)C=C[C@H]2[C@@H]4C[C@@H]5O[C@]6(CC[C@@H](C)CO6)[C@@H](C)[C@@H]5[C@@]4(C)CC[C@@H]23)nn1 | 11.8
53.4 | > 100 | CC(C)COC1=C[C@@]2(C)C(=CC1=O)C=C[C@H]1[C@@H]3C[C@@H]4O[C@]5(CC[C@@H](C)CO5)[C@@H](C)[C@@H]4[C@@]3(C)CC[C@@H]12 | 33.5
45.6 | > 100 | C[C@@H]1CC[C@@]2(OC1)O[C@H]1C[C@H]3[C@@H]4C=CC5=CC(=O)C(OCc6cn(CC(=O)c7cccc(O)c7)nn6)=C[C@]5(C)[C@H]4CC[C@]3(C)[C@H]1[C@@H]2C | 9.4
60.2 | > 100 | C[C@@H]1CC[C@@]2(OC1)O[C@H]1C[C@H]3[C@@H]4C=CC5=CC(=O)C(OCc6cn(CC(=O)c7ccccc7)nn6)=C[C@]5(C)[C@H]4CC[C@]3(C)[C@H]1[C@@H]2C | 99
41.8 | > 100 | COc1ccc(Cn2cc(COC3=C[C@@]4(C)C(=CC3=O)C=C[C@H]3[C@@H]5C[C@@H]6O[C@]7(CC[C@@H](C)CO7)[C@@H](C)[C@@H]6[C@@]5(C)CC[C@@H]34)nn2)cc1 | 67
53.4 | > 100 | C[C@@H]1CC[C@@]2(OC1)O[C@H]1C[C@H]3[C@@H]4C=CC5=CC(=O)C(OCc6cn(Cc7ccccc7)nn6)=C[C@]5(C)[C@H]4CC[C@]3(C)[C@H]1[C@@H]2C | 10.9
53.7 | > 100 | C[C@@H]1CC[C@@]2(OC1)O[C@H]1C[C@H]3[C@@H]4C=CC5=CC(=O)C(OCc6cn(CC(=O)c7ccc(Br)cc7)nn6)=C[C@]5(C)[C@H]4CC[C@]3(C)[C@H]1[C@@H]2C | > 100
44 | > 100 | CCOC(=O)Cn1cc(COC2=C[C@@]3(C)C(=CC2=O)C=C[C@H]2[C@@H]4C[C@@H]5O[C@]6(CC[C@@H](C)CO6)[C@@H](C)[C@@H]5[C@@]4(C)CC[C@@H]23)nn1 | 68.9
76.1 | > 100 | Cc1ccc(C(=O)Cn2cc(COC3=C[C@@]4(C)C(=CC3=O)C=C[C@H]3[C@@H]5C[C@@H]6O[C@]7(CC[C@@H](C)CO7)[C@@H](C)[C@@H]6[C@@]5(C)CC[C@@H]34)nn2)cc1 | > 100
61.3 | > 100 | CC(C)OC1=C[C@@]2(C)C(=CC1=O)C=C[C@H]1[C@@H]3C[C@@H]4O[C@]5(CC[C@@H](C)CO5)[C@@H](C)[C@@H]4[C@@]3(C)CC[C@@H]12 | 29.3
